The conditions of data set [1]: cited from earlier work.
The test system of data set [2] is MDA-MB-231-LM2 lung metastases. Briefly: MDA-MB-231-LM2 lung metastases model in SCID-beige mice. The class given is in vivo, mouse. The conditions noted are these: for antitumor effect: MDA-MB-231-LM2, DZ-2384 0.5, 1.5, 4.5 mg/kg, docetaxel 2, 4 mg/kg. Put shortly:
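Female SCID-beige mice (6–8 weeks) received 2.5×10^5 MDA-MB-231-LM2 cells via lateral tail vein. About 2 weeks later, mice with confirmed lung metastases were randomized by bioluminescent burden. They then got four biweekly iv injections in cremophor EL:ethanol:saline (5:5:90). Weekly imaging used D-luciferin 150 mg/kg ip. Survival was analysed by Kaplan–Meier log-rank; body weight was measured 2–3 times weekly.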

For data set [3] the following is noted: patients receiving docetaxel 100 mg/m^2 for TNBC; cited from earlier work.
The subject of a further data set is MDA-MB-231-BrM2. Put plainly: Brain metastatic tumor model, intracranial MDA-MB-231-BrM2 in NSG mice. It counts as in vivo, mouse. The conditions noted are these: for body weight loss: MDA-MB-231-BrM2 brain model, DZ-2384 10 mg/kg, paclitaxel 40 mg/kg. Put shortly: (§1)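 Cells were implanted intracranially into the right frontal lobe of female NSG mice (6–8 weeks): MDA-MB-231-BrM2 at 7.5×10^4 cells, or luciferase-expressing GCRC-1945 at 1×10^5 cells. Mice were randomized by bioluminescent tumor burden, then dosed iv biweekly for 2 weeks in cremophor EL:ethanol:saline (5:5:90). Imaging was weekly (D-luciferin 150 mg/kg ip, 10 min prior; photon flux). Survival was analysed by Kaplan–Meier log-rank and weights tracked.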

Data set [4] is classed as in vivo, mouse. The method in brief:
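Female NSG mice bearing MDA-MB-231-BrM2 mammary fat pad tumors received a single iv bolus of 10 or 40 mg/kg, depending on compound, in cremophor:ethanol:saline (5:5:90); n=4 per time point. Sampling was at 0–24 h. Plasma was taken, then mice were perfused with 20 ml saline via the left ventricle before brain, heart, lung and tumor harvest. Homogenates were measured by LC–MS/MS; tissue/plasma AUC0–∞ ratios were calculated.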

A short description of data set [5]: Maximum tolerated dose in nontumor bearing NSG mice. The class given is in vivo, mouse. Put shortly: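 Each compound was given to four mice of the relevant strain as four biweekly iv injections. General condition was checked at least three times weekly. Endpoints were >20% weight loss for more than three consecutive days, death, or severe distress. Weights, clinical signs and survival were recorded until 1 week after the last dose.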

The subject of a further data set is GCRC-2076 PDX. Briefly: Orthotopic TNBC PDX GCRC-2076. It counts as in vivo, mouse. The conditions noted are these: for median survival: GCRC-2076 at 0.5x MTD, vehicle 30 days. The method in brief:
(§2)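 PDX tumor fragments (1–1.5 mm3) were implanted into the left fat pad of female NSG mice (6–8 weeks), passaged ≤8 times. Mice were randomized at 100–250 mm3 and treated iv once weekly for 4 weeks, with doses set as fractions of each agent's MTD. Caliper volume was calculated as 4/3π[(a/2)×(b/2)^2]. Kaplan–Meier log-rank and Student's t-test were used.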

A further data set deals with GCRC-1945. Briefly: Brain metastatic tumor model, intracranial GCRC-1945 in NSG mice. It counts as in vivo, mouse. The conditions noted are these: for body weight loss: GCRC-1945 brain model, DZ-2384 10 mg/kg, paclitaxel 40 mg/kg. Put shortly:
as §1

The test system of another data set is GCRC-1945 PDX. Put plainly: Orthotopic TNBC PDX GCRC-1945 model in NSG mice. The class given is in vivo, mouse. The conditions noted are these: for median survival: GCRC-1945 at MED (DZ-2384 1.25 mg/kg, paclitaxel 10 mg/kg), vehicle 36 days. Put shortly: as §2
In the next data set the test system is RenCa tumors. Put plainly: RenCa syngeneic renal carcinoma model in Balb/c mice. It counts as in vivo, mouse. As to conditions: within the first 18 days of treatment. Put shortly:
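Balb/c mice (6–8 weeks) were injected with 2.5×10^5 RenCa cells in the left lower flank, then randomized at 100–150 mm3 (n=7/group). On day 1 they got a single iv dose of test compound (14 mg/kg) or cremophor EL:ethanol:saline vehicle. From 4 days later, they received biweekly ip anti-CTLA-4 (9H10) or rat IgG2a isotype (2A3) at 10 mg/kg for 2 weeks. Individual tumor volumes were measured 2–3 times weekly.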

SMILES strings stand for the structures.

Regarding `CC(=O)O[C@@]12CO[C@@H]1C[C@H](O)[C@@]1(C)C(=O)[C@H](O)C3=C(C)[C@@H](OC(=O)[C@H](O)[C@@H](NC(=O)OC(C)(C)C)c4ccccc4)C[C@@](O)([C@@H](OC(=O)c4ccccc4)[C@H]21)C3(C)C` [docetaxel, reference compound], the “loss in digital and caudal nerve conduction velocity” value in data set [1] (rat, docetaxel 10 mg/kg (lowest dose tested)) is given as 12–23%. Moreover, the antitumor effect result in [2] is on record as “effective at only the 4 mg/kg dose”. For the same compound, in [2] (MDA-MB-231-LM2 model, 4 mg/kg docetaxel (MED)), the weight loss result was “more than 10%”. In [3], the exposure in patients was 4810 to 5200 ng·h/mL.
The half-life is the time in which the quantity being followed falls by half. High values mean slow decline, low ones rapid decline. The MTD is the highest dose tested that stayed within the study's limit of toxicity. The low end stands for a narrow tolerated range, the high end for a wide tolerated range. On to `CC(=O)O[C@H]1C(=O)[C@@]2(C)[C@H]([C@H](OC(=O)c3ccccc3)[C@]3(O)C[C@H](OC(=O)[C@H](O)[C@@H](NC(=O)c4ccccc4)c4ccccc4)C(C)=C1C3(C)C)[C@]1(OC(C)=O)CO[C@@H]1C[C@@H]2O` [paclitaxel, reference compound], for which the body weight loss result with MDA-MB-231-BrM2 and with GCRC-1945 was “less than 10%” each time. In data set [4] (female, NSG, mouse, tumor, iv, 40 mg/kg), the half-life is 19.1 h. This compound registered an MTD at 2 weeks in [5] (NSG, mouse, in vivo, iv) of 40 mg/kg. In addition, the antitumor efficacy entry with GCRC-2076 PDX (GCRC-2076, 0.25x MTD) is listed as “not effective”; in the data set with GCRC-1945 PDX (GCRC-1945, 0.5x MTD), “equally effective”. For the same compound, the median survival in the data set with GCRC-2076 PDX is reported as 69 days; in the data set with GCRC-1945 PDX, 53 days.
On to `CC(C)[C@H](O)C(=O)N[C@H]1Cc2ccc3c(c2)[C@]2(C4=C(c5nc(CO)co5)N=C(O4)[C@H](C(C)(C)C)NC1=O)c1cc(F)ccc1N[C@@H]2O3` [DZ-2384], for which the body weight loss result in the data set on MDA-MB-231-BrM2 and with GCRC-1945 was “less than 10%” throughout. Besides, the “efficacy (tumor burden, median survival vs vehicle)” value with MDA-MB-231-BrM2 (intracranial MDA-MB-231-BrM2, MTD, iv biweekly for 2 weeks) is “efficacious”; with GCRC-1945 (intracranial GCRC-1945, MTD, iv biweekly for 2 weeks), “efficacious”. In data set [4] (AUC ratio brain/plasma, single iv dose at MTD, NSG mice), the “proportion that accumulates in the brain relative to plasma exposure” value is 15%. Further, the “accumulation in tumor tissue relative to plasma” value in data set [4] (AUC ratio tumor/plasma, single iv dose at MTD, NSG mice) amounted to 18 fold. The “maximum concentration (Cmax) ratio in tumor relative to plasma” value in [4] (single iv dose at MTD, NSG mice) was 1.3. Moreover, the “effects on peripheral nerves” value in data set [1] (rat model of peripheral neuropathy, effective levels) is on record as “no detrimental effects on peripheral nerves”. Moreover, the “maximum tolerated dose (MTD)” value in data set [5] (nontumor bearing NSG mice, iv biweekly for 2 weeks) stood at 10 mg/kg. In addition, the “tumor free mice (bioimaging)” value in [2] (MDA-MB-231-LM2, 4.5 mg/kg, 5 months after treatment initiation) is listed as “four of nine”. Besides, the median survival result in data set [2] (MDA-MB-231-LM2, 4.5 mg/kg, vehicle 37 days) is listed as “more than 150 days”; in the data set on GCRC-2076 PDX, 88 days; in the data set on GCRC-1945 PDX, 71 days. In data set [2], the antitumor effect result is “profound antitumor effect at all doses tested”. Besides, the antitumor efficacy result is “more effective than paclitaxel” in the data set on GCRC-2076 PDX (GCRC-2076, 0.25x and 0.5x MTD); “more effective than paclitaxel” with GCRC-1945 PDX (GCRC-1945, 0.125x and 0.25x MTD); “equally effective” with GCRC-1945 PDX (GCRC-1945, 0.5x MTD). The “effect on tumor volume relative to vehicle control” value with RenCa tumors was “modest effects on tumor volume”.

These data come from PMC6133219 (Anti-Cancer Drugs, 2018).
